This passage reports inhibition and Activity results from ChEMBL document CHEMBL1150128, “New antioxidant hydroquinone derivatives from the algicolous marine fungus Acremonium sp” (J Nat Prod, 2002).

The source made the active and inactive calls. No cut-off for these calls is given here.

A short description of experiment [1]: Antioxidant activity assessed as inhibition of linolenic acid peroxidation at 7.4 ug/mL by TBARS assay. The format is functional. Summed up:
(§1)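 Linolenic acid methyl ester (70 mM stock in EtOH) is oxidized with sample (1 or 0.2 mg/mL ethanolic stock) in 50 mM phosphate buffer pH 7.2 with SDS and FeSO4 in 0.025 M HCl. Incubation is 50 °C for 30 min, then covered at 60 °C for 30 min, then room temperature for 4 min. Readout is A532 minus A600, with % inhibition calculated against sample blank, control and blank.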

The test system of experiment [2] is Radical scavenging activity. The experiment is described as follows: Antioxidant activity assessed as DPPH free radical scavenging activity at 500 ug/mL. The format is functional. Summed up:
(§2)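 Ethanolic sample (1 mg/mL stock) is mixed with DPPH (1 mM stock) in EtOH, shaken briefly, and held at room temperature in the dark for 30 min. Radical scavenging is read as absorbance at 517 nm of sample versus control. Results are reported at the listed concentrations in µg/mL.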
Background: Loss of DPPH colour is used to gauge radical scavenging.

The subject of experiment [3] is Radical scavenging activity. The experiment is described as follows: Antioxidant activity assessed as DPPH free radical scavenging activity at 100 ug/mL. Type of experiment: functional. Summed up:
as §2

For experiment [4], the system named is Radical scavenging activity. In words: Antioxidant activity assessed as DPPH free radical scavenging activity at 50 ug/mL. The format is functional. Summed up: as §2
Experiment [5] addresses Human immunodeficiency virus type 1 reverse transcriptase (Human immunodeficiency virus 1) (UniProt Q72547). The experiment is described as follows: Inhibition of HIV1 reverse transcriptase by ELISA. (In an ELISA, binding on a coated surface is turned into a signal by an enzyme label.)
Experiment [6] deals with Tyrosine-protein kinase Lck (Homo sapiens) (UniProt P06239). The experiment is described as follows: Inhibition of p56lck by ELISA.
The subject of experiment [7] is Radical scavenging activity. The experiment is described as follows: Antioxidant activity assessed as DPPH free radical scavenging activity at 25 ug/mL. Type of experiment: functional. Summed up:
as §2

Experiment [8] has as its system Radical scavenging activity. The experiment is described as follows: Antioxidant activity assessed as DPPH free radical scavenging activity at 5 ug/mL. Type of experiment: functional. Summed up:
as §2

A short description of experiment [9]: Antioxidant activity assessed as inhibition of linolenic acid peroxidation at 37 ug/mL by TBARS assay. The format is functional. Summed up: as §1

Chain of Tyrosine-protein kinase Lck (Homo sapiens) (P06239 2-509 limits assumed): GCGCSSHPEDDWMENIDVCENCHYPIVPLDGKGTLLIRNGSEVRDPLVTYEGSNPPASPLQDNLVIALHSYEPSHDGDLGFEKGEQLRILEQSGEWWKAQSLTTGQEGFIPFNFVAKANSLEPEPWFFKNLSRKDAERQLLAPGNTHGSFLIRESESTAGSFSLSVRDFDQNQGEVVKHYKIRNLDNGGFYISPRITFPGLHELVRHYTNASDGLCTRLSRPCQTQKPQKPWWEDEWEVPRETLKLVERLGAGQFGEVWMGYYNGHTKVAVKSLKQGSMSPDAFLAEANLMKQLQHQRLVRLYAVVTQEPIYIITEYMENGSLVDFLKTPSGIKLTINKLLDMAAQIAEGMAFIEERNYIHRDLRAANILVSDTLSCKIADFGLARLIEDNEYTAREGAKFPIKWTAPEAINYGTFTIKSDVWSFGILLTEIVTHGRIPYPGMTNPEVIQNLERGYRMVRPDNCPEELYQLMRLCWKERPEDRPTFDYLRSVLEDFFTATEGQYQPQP

A word on the inhibition: it is the relative decrease from the control value, in per cent. As to `COC(=O)C(CCC(=O)O)=C(C)C`, in [1], the inhibition was -8.6%. The Activity in [2] came to 35.1%; in experiment [3], 10.3%; in [4], 3.4%.
Regarding `CC(C)=C(CCC(=O)O)C(=O)O`, the inhibition in [1] was -9%. Moreover, the Activity is 15.3% in experiment [2], 3.8% in experiment [3] and -0.5% in experiment [4]. The result in experiment [5] and in experiment [6] was inactive.
As to `C=C(C)C1Cc2c(O)ccc(O[C@@H]3O[C@H](CO)[C@@H](O)[C@H](O)[C@H]3O)c21` (some centres undefined), the Activity in experiment [2] stood at 79.9%; in experiment [7] it was 17.5%; in experiment [3], 43%; in experiment [4] it was 27.7%; in experiment [8] it was 5.6%. Further, the result in experiment [5] and in experiment [6] was inactive.
Take `CC(C)(O)C(O)Cc1cc(O)ccc1O` (centres undefined): the inhibition in experiment [1] was 2%; in [9], 16.6%. Moreover, the Activity amounted to 82.9% in [2], 90.2% in experiment [7], 89.9% in experiment [3] and 90.7% in experiment [4].
For the compound `Cc1cc(C(C)(C)C)c(O)c(C(C)(C)C)c1`, the inhibition was 36.2% in [1] and 43.9% in [9]. For the same compound, the Activity in experiment [2] amounted to 89.8%; in [7], 24.2%; in experiment [3], 63.8%; in experiment [4] it was 41.1%; in [8], 6%.
Regarding `OC[C@H]1O[C@@H](Oc2ccc(O)cc2)[C@H](O)[C@@H](O)[C@@H]1O`, the Activity in experiment [2] worked out at 78.6%; in experiment [7], 18.3%; in experiment [3], 52.6%; in [4], 23.5%; in [8] it was 1.9%.
Take `CC1(C)Oc2ccc(O)cc2CC1O` (centres undefined): the inhibition in experiment [1] was -9.8%; in [9], 9.2%. Besides, the Activity in experiment [2] came to 89.9%; in experiment [7], 72.9%; in experiment [3] it was 89.1%; in [4], 85.1%; in experiment [8], 25.7%. Further, the outcome in experiment [5] and in [6] was inactive.
With `C=C(C)C(CCC(=O)OC)C(=O)O` (centres undefined), in [1], the inhibition was -8.6%. In addition, the Activity in experiment [2] came to 35.1%; in [3] it was 10.3%; in [4], 3.4%.
Regarding `CC(C)(O)C1Cc2cc(O)ccc2O1` (centres undefined), the Activity in [2] worked out at 90.4%; in experiment [7] it was 85.8%; in [3], 90.2%; in [4], 89.1%; in experiment [8], 35.3%. Besides, the inhibition in experiment [9] came to 15.9%. Moreover, the outcome in experiment [5] and in experiment [6] was inactive.
For the compound `C=C(C)C1Cc2c(O)ccc(O)c21` (centres undefined), the inhibition in experiment [1] came to 13.9%; in experiment [9], 35.5%. Besides, the Activity in experiment [2] came to 90.1%; in experiment [7], 85.5%; in experiment [3], 90%; in experiment [4], 90%; in [8], 26%. Moreover, the result in experiment [5] and in experiment [6] was inactive.
For the compound `COC(=O)CCC(C(=O)O)=C(C)C`, in experiment [1], the inhibition is -8.6%. Also, the figures for the Activity in [2], in [3] and in experiment [4] were 35.1%, 10.3% and 3.4%, respectively.
